Data reported in ChEMBL document CHEMBL3632607, “Identification and SAR of Glycine Benzamides as Potent Agonists for the GPR139 Receptor” (ACS Med Chem Lett, 2015).
Values belong to the compound of their own block, whether it stands above or below them. Active and inactive are the calls of the source. The rule behind the calls is not given here.

How the values were obtained:
[1] = target: T1, Probable G-protein coupled receptor 139 (Homo sapiens, UniProt Q6DWJ6); test: Agonist activity at human GPR139 receptor expressed in HEK293 cells assessed as calcium mobilization by FLIPR assay; type: functional, cell-based
T1 sequence (Q6DWJ6 whole entry): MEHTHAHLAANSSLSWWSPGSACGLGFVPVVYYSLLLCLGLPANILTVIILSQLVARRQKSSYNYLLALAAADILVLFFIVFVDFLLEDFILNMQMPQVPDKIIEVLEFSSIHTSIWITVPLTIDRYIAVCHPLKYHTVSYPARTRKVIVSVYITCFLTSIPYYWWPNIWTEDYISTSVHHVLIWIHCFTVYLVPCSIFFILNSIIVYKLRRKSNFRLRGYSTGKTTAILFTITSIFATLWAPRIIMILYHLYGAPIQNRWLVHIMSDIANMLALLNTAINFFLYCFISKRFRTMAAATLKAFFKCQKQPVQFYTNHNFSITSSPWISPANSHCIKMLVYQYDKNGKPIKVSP

[2] = Extraction ratio in human liver microsomes at 1 uM after 1 hr by LC-MS/MS analysis; type: ADME; settings: read-out: ERH
Method in brief: (§1)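 Extraction ratio is in vitro microsomal clearance divided by Q, the species-specific hepatic blood flow (human or rat).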

[3] = Extraction ratio in rat liver microsomes at 1 uM after 1 hr by LC-MS/MS analysis; type: ADME; settings: read-out: ERH; method in brief: as §1
[4] = Apparent permeability of the compound in MDCK cells; type: ADME, cell-based, Canis lupus familiaris; settings: dog
Method in brief: (§2)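 Permeability was measured in MDR1-transfected Madin Darby canine kidney (MDR1-MDCK) cells. Papp is given in units of 1 × 10–6 cm/s. The efflux ratio is Papp basal-to-apical divided by Papp apical-to-basal.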

[5] = Efflux ratio of apparent permeability from basolateral to apical side to apical to basolateral side in MDCK cells; type: ADME, cell-based, Canis lupus familiaris; settings: dog; method in brief: as §2
[6] = Fraction unbound in human plasma at 0.1 to 10 uM after 6 hrs by LC-MS/MS analysis; type: ADME, cell-free
[7] = Fraction unbound in rat plasma at 0.1 to 10 uM after 6 hrs by LC-MS/MS analysis; type: ADME, cell-free
[8] = Fraction unbound in rat brain at 0.1 to 10 uM after 6 hrs by LC-MS/MS analysis; type: ADME, tissue-based
[9] = Aqueous solubility of the compound in 30 mM phosphate buffer at pH 2 after 3 days; type: physicochemical
[10] = Aqueous solubility of the compound in 30 mM phosphate buffer at pH 7 after 3 days; type: physicochemical
[11] = target: T2, Cytochrome P450 1A2 (Homo sapiens, UniProt P05177); test: Inhibition of CYP1A2 in human liver microsomes using phenacetin as substrate up to 10 uM by LC-MS/MS analysis; type: ADME
T2 sequence (P05177 whole entry): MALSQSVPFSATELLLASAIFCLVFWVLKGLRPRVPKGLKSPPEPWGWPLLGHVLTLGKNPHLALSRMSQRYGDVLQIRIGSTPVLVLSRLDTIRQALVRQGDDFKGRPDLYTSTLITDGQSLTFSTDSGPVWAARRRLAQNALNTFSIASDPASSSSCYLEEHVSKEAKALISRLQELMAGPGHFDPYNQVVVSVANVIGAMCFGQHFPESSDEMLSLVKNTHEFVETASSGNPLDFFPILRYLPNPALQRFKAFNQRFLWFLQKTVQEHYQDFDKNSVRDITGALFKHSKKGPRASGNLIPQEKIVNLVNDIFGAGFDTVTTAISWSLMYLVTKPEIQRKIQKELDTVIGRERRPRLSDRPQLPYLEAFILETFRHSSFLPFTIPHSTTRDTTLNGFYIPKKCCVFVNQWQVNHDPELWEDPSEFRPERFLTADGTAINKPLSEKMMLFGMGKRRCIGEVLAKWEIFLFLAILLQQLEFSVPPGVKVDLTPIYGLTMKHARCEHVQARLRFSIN

[12] = target: T3, Cytochrome P450 2C8 (Homo sapiens, UniProt P10632); test: Inhibition of CYP2C8 in human liver microsomes using paclitaxel as substrate up to 10 uM by LC-MS/MS analysis; type: ADME
T3 sequence (P10632 whole entry): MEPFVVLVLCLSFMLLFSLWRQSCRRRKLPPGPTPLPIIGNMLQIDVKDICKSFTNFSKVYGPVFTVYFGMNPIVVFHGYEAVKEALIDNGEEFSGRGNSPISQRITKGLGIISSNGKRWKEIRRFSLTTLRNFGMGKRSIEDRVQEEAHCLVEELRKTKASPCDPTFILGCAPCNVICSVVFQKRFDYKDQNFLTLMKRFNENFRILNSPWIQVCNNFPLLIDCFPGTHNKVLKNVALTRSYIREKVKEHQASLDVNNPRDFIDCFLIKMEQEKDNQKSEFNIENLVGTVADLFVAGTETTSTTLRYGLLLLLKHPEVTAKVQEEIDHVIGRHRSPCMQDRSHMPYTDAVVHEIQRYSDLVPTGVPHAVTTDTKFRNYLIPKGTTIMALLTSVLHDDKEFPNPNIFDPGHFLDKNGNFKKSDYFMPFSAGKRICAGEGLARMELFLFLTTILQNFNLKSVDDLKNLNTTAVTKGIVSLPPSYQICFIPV

[13] = target: Cytochrome P450 2C9 (Homo sapiens, UniProt P11712); test: Inhibition of CYP2C9 in human liver microsomes using diclofenac as substrate up to 10 uM by LC-MS/MS analysis; type: ADME
[14] = target: Cytochrome P450 2C19 (Homo sapiens, UniProt P33261); test: Inhibition of CYP2C19 in human liver microsomes using S-mephenytoin as substrate up to 10 uM by LC-MS/MS analysis; type: ADME
[15] = target: Cytochrome P450 2D6 (Homo sapiens, UniProt P10635); test: Inhibition of CYP2D6 in human liver microsomes using dextromethorphan as substrate up to 10 uM by LC-MS/MS analysis; type: ADME
[16] = target: Cytochrome P450 3A4 (Homo sapiens, UniProt P08684); test: Inhibition of CYP3A4 in human liver microsomes using midazolam as substrate up to 10 uM by LC-MS/MS analysis; type: ADME
[17] = target: T4, Protein Gpr142 (Rattus norvegicus) (UniProt F1LWD8); test: Agonist activity at rat GPR142 receptor
T4 sequence (whole entry): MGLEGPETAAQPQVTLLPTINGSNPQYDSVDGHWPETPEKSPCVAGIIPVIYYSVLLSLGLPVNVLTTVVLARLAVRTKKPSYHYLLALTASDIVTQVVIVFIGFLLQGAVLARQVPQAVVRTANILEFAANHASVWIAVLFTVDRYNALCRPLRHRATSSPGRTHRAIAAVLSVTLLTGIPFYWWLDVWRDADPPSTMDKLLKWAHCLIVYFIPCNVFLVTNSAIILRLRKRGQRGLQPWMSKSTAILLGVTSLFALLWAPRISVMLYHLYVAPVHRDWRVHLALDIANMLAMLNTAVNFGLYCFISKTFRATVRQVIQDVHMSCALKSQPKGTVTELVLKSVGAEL

[18] = Oral bioavailability in Sprague-Dawley rat at 5 mg/kg; type: ADME, organism-based; settings: in vivo
[19] = Cmax in Sprague-Dawley rat at 5 mg/kg, po; type: ADME, organism-based; set-up: dose 5 mg/kg, route oral; settings: in vivo
[20] = Clearance in Sprague-Dawley rat at 1 mg/kg, iv; type: ADME, organism-based; settings: in vivo
[21] = Half life in Sprague-Dawley rat at 1 mg/kg, iv; type: ADME, organism-based; settings: in vivo
[22] = Volume of distribution at steady state in Sprague-Dawley rat at 1 mg/kg, iv and 5 mg/kg, po; type: ADME, organism-based; settings: in vivo, read-out: Vdss
[23] = AUC in Sprague-Dawley rat at 1 mg/kg, iv and 5 mg/kg, po; type: ADME, organism-based; settings: in vivo
[24] = Ratio of drug level in brain to plasma in Sprague-Dawley rat at 1 mg/kg, iv and 5 mg/kg, po; type: ADME, organism-based; settings: read-out: BPR
[25] = target: T5, Probable G-protein coupled receptor 139 (Homo sapiens) (UniProt Q6DWJ6); test: Total binding affinity to human GPR139 receptor expressed in CHO-TRex cells at 10 nM after 60 mins by scintillation counting; type: cell-based
T5 sequence (whole entry): T1 sequence (Q6DWJ6 whole entry)
Method in brief: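 Whole CHO-TRex cells stably expressing human GPR139 were incubated with 10 nM of the tritiated ligand to measure total binding. Nonspecific binding was defined by blocking with 10 μM of an unlabelled reference GPR139 agonist. Specific binding was taken as total minus nonspecific.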

Cytochrome P450 2D6, sequence (P10635 whole entry): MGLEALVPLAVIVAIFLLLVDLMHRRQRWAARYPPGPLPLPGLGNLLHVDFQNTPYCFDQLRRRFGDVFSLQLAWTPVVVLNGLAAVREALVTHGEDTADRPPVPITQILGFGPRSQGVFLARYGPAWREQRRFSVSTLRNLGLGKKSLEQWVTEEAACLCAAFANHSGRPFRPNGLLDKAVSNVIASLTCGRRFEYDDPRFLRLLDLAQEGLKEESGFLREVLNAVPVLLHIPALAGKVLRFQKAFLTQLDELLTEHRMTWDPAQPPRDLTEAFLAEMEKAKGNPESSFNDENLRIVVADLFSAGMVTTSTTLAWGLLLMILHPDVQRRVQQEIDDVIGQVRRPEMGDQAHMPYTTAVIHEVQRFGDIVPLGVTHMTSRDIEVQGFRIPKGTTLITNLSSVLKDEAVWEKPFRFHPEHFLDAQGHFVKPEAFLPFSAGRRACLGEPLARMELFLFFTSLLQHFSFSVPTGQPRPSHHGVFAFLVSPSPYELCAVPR
Cytochrome P450 3A4, sequence (P08684 whole entry): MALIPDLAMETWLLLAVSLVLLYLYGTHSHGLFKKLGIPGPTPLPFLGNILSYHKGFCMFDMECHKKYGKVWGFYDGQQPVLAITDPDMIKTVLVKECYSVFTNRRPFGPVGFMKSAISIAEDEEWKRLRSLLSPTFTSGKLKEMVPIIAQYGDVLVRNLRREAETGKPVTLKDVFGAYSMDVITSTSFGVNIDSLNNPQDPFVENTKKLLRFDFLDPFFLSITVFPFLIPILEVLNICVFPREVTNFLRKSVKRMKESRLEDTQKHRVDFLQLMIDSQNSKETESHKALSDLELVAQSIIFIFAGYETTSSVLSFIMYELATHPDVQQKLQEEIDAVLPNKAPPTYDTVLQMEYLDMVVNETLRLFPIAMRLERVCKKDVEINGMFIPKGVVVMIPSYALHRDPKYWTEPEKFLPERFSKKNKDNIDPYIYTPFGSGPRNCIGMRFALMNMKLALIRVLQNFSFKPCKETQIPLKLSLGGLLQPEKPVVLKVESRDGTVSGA
Cytochrome P450 2C19, sequence (P33261 whole entry): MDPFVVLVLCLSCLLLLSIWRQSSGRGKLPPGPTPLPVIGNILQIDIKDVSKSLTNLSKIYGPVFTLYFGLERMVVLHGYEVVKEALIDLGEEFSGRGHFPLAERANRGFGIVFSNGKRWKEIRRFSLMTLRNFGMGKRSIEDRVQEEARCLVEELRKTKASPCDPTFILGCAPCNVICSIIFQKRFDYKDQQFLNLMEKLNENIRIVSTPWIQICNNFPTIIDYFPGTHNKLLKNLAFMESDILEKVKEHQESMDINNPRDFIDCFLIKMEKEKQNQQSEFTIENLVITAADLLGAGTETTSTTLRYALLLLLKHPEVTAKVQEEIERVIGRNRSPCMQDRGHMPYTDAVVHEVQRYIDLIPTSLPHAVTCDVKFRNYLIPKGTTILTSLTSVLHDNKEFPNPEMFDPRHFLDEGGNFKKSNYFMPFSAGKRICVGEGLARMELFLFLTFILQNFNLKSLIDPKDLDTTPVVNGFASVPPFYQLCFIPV
Cytochrome P450 2C9, sequence (P11712 whole entry): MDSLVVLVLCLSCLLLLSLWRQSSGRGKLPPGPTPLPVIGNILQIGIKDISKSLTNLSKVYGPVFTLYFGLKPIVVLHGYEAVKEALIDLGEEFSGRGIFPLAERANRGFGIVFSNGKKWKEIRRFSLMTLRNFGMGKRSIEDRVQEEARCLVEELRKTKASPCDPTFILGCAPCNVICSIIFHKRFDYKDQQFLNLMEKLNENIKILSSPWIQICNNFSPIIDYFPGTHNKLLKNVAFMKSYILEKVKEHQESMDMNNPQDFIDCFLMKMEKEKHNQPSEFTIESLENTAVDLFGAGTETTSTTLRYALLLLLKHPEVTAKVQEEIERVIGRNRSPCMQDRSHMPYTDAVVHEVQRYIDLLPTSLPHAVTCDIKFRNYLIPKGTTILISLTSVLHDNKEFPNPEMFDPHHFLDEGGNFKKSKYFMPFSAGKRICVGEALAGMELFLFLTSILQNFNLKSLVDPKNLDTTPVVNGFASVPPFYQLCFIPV

EC50 [1]: 52 nM
SMILES: C[C@H](NC(=O)CNC(=O)c1cccc(Cl)c1Cl)c1ccccc1

EC50 [1]: 162 nM
SMILES: C[C@H](NC(=O)CNC(=O)c1ccccc1)c1ccccc1

EC50 [1]: 193 nM
SMILES: C[C@H](NC(=O)CNC(=O)c1ccc(Cl)c(Cl)c1)c1ccccc1

EC50 [1]: 43 nM
SMILES: COc1cc(OC)cc(C(=O)NNC(=O)Nc2cccc3ccccc23)c1

EC50 [1]: 52 nM
SMILES: C[C@H](NC(=O)CNC(=O)c1cccc(C(F)(F)F)c1)c1ccccc1

hepatic extraction ratio at 1 h, 1 µM [2]: 0.3 | hepatic extraction ratio at 1 h, 1 µM [3]: 0.4 | Papp [4]: 32 ×10⁻⁶ cm/s | efflux ratio [5]: 1.7 | fraction unbound at 6 h, up to 10 µM [6]: 0.1 | fraction unbound at 6 h, up to 10 µM [7]: 0.25 | fraction unbound at 6 h, up to 10 µM [8]: 0.09 | solubility at 72 h [9]: > 35 µM | solubility at 72 h [10]: > 35 µM | inhibition (INH) [11]: Not Active | inhibition (INH) [12]: Not Active | inhibition (INH) [13]: Not Active | inhibition (INH) [14]: Not Active | inhibition (INH) [15]: Not Active | inhibition (INH) [16]: Not Active | Activity [17]: inactive | bioavailability [18]: 49% | Cmax [19]: 317 ng/mL | clearance [20]: 53 mL/min/kg | half-life [21]: 150 min | Vd [22]: 2.1 L/kg | AUC [23]: 683 ng·h/mL | Kp [24]: 1.2 | Activity [25]: Active
SMILES: C[C@H](NC(=O)CNC(=O)c1cccc(Cl)c1)c1ccccc1

EC50 [1]: 150 nM
SMILES: C[C@H](NC(=O)CNC(=O)c1ccccc1Cl)c1ccccc1

EC50 [1]: 66 nM
SMILES: COc1cccc(C(=O)N[C@@H](C)C(=O)N[C@@H](C)c2ccccc2)c1

EC50 [1]: > 10000 nM
SMILES: C[C@H](NCCNC(=O)c1cccc(Cl)c1)c1ccccc1

EC50 [1]: 46 nM
SMILES: C[C@H](NC(=O)CNC(=O)c1cc(Cl)cc(Cl)c1)c1ccccc1

EC50 [1]: 670 nM
SMILES: CC(NC(=O)CSC(=O)c1ccccc1)c1ccccc1 (stereo not given)

EC50 [1]: 1700 nM
SMILES: COc1cccc(C(=O)NCC(=O)N[C@H](C)c2ccccc2)c1

EC50 [1]: > 10000 nM
SMILES: C[C@H](NC(=O)CNCc1cccc(Cl)c1)c1ccccc1

EC50 [1]: 46 nM
SMILES: C[C@H](NC(=O)CNC(=O)c1cccc(OC(F)(F)F)c1)c1ccccc1

EC50 [1]: 33 nM | hepatic extraction ratio at 1 h, 1 µM [2]: 0.3 | hepatic extraction ratio at 1 h, 1 µM [3]: 0.8 | Papp [4]: 16 ×10⁻⁶ cm/s | efflux ratio [5]: 5.5 | fraction unbound at 6 h, up to 10 µM [6]: 0.14 | fraction unbound at 6 h, up to 10 µM [7]: 0.36 | fraction unbound at 6 h, up to 10 µM [8]: 0.16 | solubility at 72 h [9]: > 35 µM | solubility at 72 h [10]: > 35 µM | inhibition (INH) [11]: Not Active | inhibition (INH) [12]: Not Active | inhibition (INH) [13]: Not Active | inhibition (INH) [14]: Not Active | inhibition (INH) [15]: Not Active | inhibition (INH) [16]: Not Active
SMILES: COc1cccc(C(=O)NCC(=O)N[C@@H](C)c2ccccc2)c1

EC50 [1]: 59 nM
SMILES: C[C@H](NC(=O)CNC(=O)c1cccc(C#N)c1)c1ccccc1

EC50 [1]: 440 nM
SMILES: COc1cccc(C(=O)N[C@H](C)C(=O)N[C@@H](C)c2ccccc2)c1

SMILES: C[C@@H](NC(=O)CNC(=O)c1cccc(Cl)c1)c1ccccc1
EC50 [1]: 2100 nM

SMILES: COc1cc(OC)cc(C(=O)NCC(=O)N[C@@H](C)c2ccccc2)c1
EC50 [1]: 32 nM

EC50 [1]: 10000 nM
SMILES: COc1cccc(C(=O)N[C@@H](Cc2ccccc2)C(=O)N[C@@H](C)c2ccccc2)c1

EC50 [1]: 283 nM
SMILES: COc1cccc(C(=O)N[C@@H](CO)C(=O)N[C@@H](C)c2ccccc2)c1

EC50 [1]: 40 nM
SMILES: C[C@H](NC(=O)CNC(=O)c1cc(Cl)ccc1Cl)c1ccccc1

EC50 [1]: 24 nM
SMILES: C[C@H](NC(=O)CNC(=O)c1cc(F)cc(Cl)c1)c1ccccc1

EC50 [1]: 54 nM
SMILES: C[C@H](NC(=O)CNC(=O)c1cccc(F)c1)c1ccccc1

EC50 [1]: 24 nM
SMILES: Cc1cccc(C(=O)NCC(=O)N[C@@H](C)c2ccccc2)c1

EC50 [1]: 118 nM
SMILES: C[C@H](NC(=O)CNC(=O)c1ccc(Cl)cc1)c1ccccc1

EC50 [1]: 78 nM
SMILES: C[C@H](NC(=O)CNC(=O)c1cc(Cl)cc(Br)c1)c1ccccc1
